Compounds with a hit are over-represented: about 4.5% of the library has one in this group of screens.
OX1R antag-1: antagonists of human orexin 1 receptor (OX1R) | OX1R-expressing cells, FRET antagonist read-out | inhibition, % at 6.6 µM | O43613 | 330,000 compounds, 1.8% hits; in the data active = inhibition mostly above about 38%, no sharp cut-off; inactive = mostly below about 40%;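 also: 0% = agonist challenge alone and 100% = reference antagonist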
TAAR1 ag: human TAAR1 agonism | CHO RD-HGA16 TAAR1, Fluo-8 calcium fluorescence; vehicle wells 0%, saturating PEA agonist 100% | activation, % at 3 µM | 360,000 compounds, 0.99% hits;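 active = activation above the mean activation of all test compounds in the run plus 3 SD, cut at about 38% in these data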
Target sequence (Q96RJ0 whole entry, looked up): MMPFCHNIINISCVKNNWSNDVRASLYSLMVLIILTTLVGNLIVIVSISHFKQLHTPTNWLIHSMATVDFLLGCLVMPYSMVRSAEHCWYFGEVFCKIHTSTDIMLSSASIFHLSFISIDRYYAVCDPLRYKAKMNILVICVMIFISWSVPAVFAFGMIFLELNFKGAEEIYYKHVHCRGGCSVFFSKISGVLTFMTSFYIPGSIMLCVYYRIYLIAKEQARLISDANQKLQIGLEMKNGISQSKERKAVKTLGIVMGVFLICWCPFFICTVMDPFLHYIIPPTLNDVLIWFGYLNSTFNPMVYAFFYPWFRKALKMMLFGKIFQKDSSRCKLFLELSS
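Test system: RD-HGA16 (CHO) cells co-expressing Gα16 and hTAAR1 | Doses: Single dose, 3 µM | Schedule: 17-24 h seeding, 75 min 37 °C dye, 30 min RT | Evaluation: % activation from peak over basal fluorescence ratio, DMSO-to-PEA scaled | Technique: Kinetic Fluo-8 calcium fluorescence | Benchmarks: Low control DMSO, high control PEA (EC100)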
CHO parental Ca: counter-screen: ATP calcium response change in parental CHO cells; parental CHO-K1, ATP-induced calcium, Fluo-8 fluorescence; inhibition, % at 5.6 µM; 330,000 compounds, 0.63% hits; AID 463079;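 active = inhibition above that plate's mean sample inhibition plus 3 SD, cut at about 26% in these data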;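 also: 0% = ATP-challenged DMSO wells and 100% = DMSO wells without ATP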
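Material: parental CHO cells / Compound: single nominal dose of 5.6 µM per compound / Signal: Fluo-8 fluorescence / Replicates: singlicate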
TAAR1 antag: human TAAR1 antagonism; CHO RD-HGA16 TAAR1, Fluo-8 calcium fluorescence, antagonist; inhibition, % at 3 µM; 360,000 compounds, 1.5% hits;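 active = inhibition above a per-plate cutoff, the mean inhibition of test compounds on that plate plus 3 SD, cut at about 49% in these data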;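 also: 0% = DMSO plus EC80 beta-PEA response and 100% = DMSO alone without agonist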
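Test system: RD-HGA16 CHO cells with stable hTAAR1 and Gα16 / Probe or stimulus: EC80 β-phenethylamine stimulus / Times: seeding 17-24 h prior, 75-min 37 °C, 30-min RT dye loading / Detection: Fluo-8 calcium-sensitive fluorescence / Read-out basis: % inhibition scaled between DMSO and EC80 PEA controls / Repeats: singlicate, one well per test compound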
OX1R antag-2: blocks the human orexin 1 receptor; inhibition, % at 5 µM; O43613; 330,000 compounds, 0.43% hits; CHO/OX1R cells, Fluo-8 calcium fluorescence, orexin A;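 active = inhibition above its plate's threshold, mean inhibition of all tested compounds on the plate plus 3 SD, cut at about 37% in these data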;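 also: 0% = orexin A challenge wells and 100% = SB-334867-A antagonist wells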
GPR7 antag: human neuropeptides B/W receptor 1 antagonism; P48145; GPR7-expressing cells, fluorescence antagonist assay; inhibition, % at 4.4 µM; 290,000 compounds, 1.1% hits; in the data active = inhibition above about 16%, passing the limit was not always enough;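 also: cells stimulated with the agonist NPW; 0% = agonist with vehicle and 100% = vehicle without agonist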
Target sequence (P48145 whole entry, looked up): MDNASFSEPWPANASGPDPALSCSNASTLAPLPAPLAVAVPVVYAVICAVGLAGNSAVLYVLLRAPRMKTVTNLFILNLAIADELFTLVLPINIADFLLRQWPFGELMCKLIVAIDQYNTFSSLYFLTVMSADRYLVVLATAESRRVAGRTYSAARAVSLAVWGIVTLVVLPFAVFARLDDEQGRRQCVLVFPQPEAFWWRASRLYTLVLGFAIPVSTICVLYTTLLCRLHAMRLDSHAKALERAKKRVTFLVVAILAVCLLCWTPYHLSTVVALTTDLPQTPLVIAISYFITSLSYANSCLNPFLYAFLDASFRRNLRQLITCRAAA
GPR7 antag conf: confirmation of human GPR7 antagonists | shares compounds with GPR7 antag | GPR7-expressing cells, calcium fluorescence antagonist mode | inhibition, % at 4.4 µM | 2,400 compounds, 52% hits | AID 1952; in the data active = inhibition above about 24%;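 also: stimulated with the GPR7 agonist NPW; 0% = agonist plus vehicle and 100% = vehicle alone without agonist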
MCHR1 antagonist: counter-screen for GPR7 antagonists: antagonists of human MCHR1; shares compounds with GPR7 antag; 2,400 compounds, 62% hits; MCHR1-expressing cells, fluorescence antagonist assay; inhibition, % at 4.4 µM; in the data active = inhibition above about 22%;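 also: 0% = vehicle with agonist and 100% = vehicle without agonist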
* hit, by the source's call; . = no result shown; ! = not active in a repeat.

SMILES	OX1R antag-1	TAAR1 ag	CHO parental Ca	TAAR1 antag	OX1R antag-2	GPR7 antag	GPR7 antag conf	MCHR1 antagonist
Cc1ccccc1CN1C[C@@H]2C[C@@H](c3cn[nH]c3-c3ccc(F)cc3)N3CCC[C@@]23C1=O	18.6	24.0	-15.2	21.4	-23.8	.	.	13.5
COc1ccc(OCC(=O)Nc2c(C(=O)N(CCN(C)C)Cc3ccco3)oc3ccccc23)cc1	19.6	13.0	-3.0	40.9	13.1	27.9*	22.5	34.6*
O=c1c2ccccc2n(CC(O)CN2CCOCC2)c2ccccc12 (stereo unspecified)	30.7	1.8	-24.8	-1.1	-28.1	42.1*	0.8	0.2
Cc1ccc(NC(=O)N(C2=NCC(C)S2)c2ccccc2)cc1 (stereo unspecified)	4.7	6.4	-16.0	20.0	-8.4	-14.1	.	.
COc1cc2ccccc2cc1C(=O)N(CCN(C)C)c1nc2ccc(Br)cc2s1	22.8	1.3	-17.5	-15.1	-5.1	26.0*	29.1*	35.9*
CN(CC(=O)Nc1cccc(C(F)(F)F)c1)Cc1ccccc1	38.9	1.5	-0.1	-6.8	-13.4	26.2*	24.0*	35.1*
COC(=O)c1cccc(NC(=O)c2cnccn2)c1	.	3.5	.	-5.3	.	24.1*	7.8	1.4
CC(CCN1C(Nc2ccccc2)=NC[C@@H]1Cc1ccccc1)c1ccccc1 (stereo partly specified)	22.4	26.9	-31.3	9.4	-43.4	37.7*	51.4*	24.7*
COc1ccccc1NC(=O)CSc1nc2ccccc2n1C(C)=O	15.8	7.1	-17.4	11.9	-22.3	21.0*	-6.3	16.6
C=CC[C@@H](CC(=O)N[C@@H](CO)Cc1ccccc1)C(=O)N[C@H](C)COC(=O)[C@@H](CC=C)Cc1ccc(F)cc1	8.2	10.0	-21.1	2.7	-28.7	.	.	.
CN(c1ccccc1)S(=O)(=O)c1cccc(NC(=O)CCN2C(=O)C3CCCCC3C2=O)c1 (stereo unspecified)	20.8	6.8	-19.2	9.0	-12.8	-4.6	.	.
CC(C)(c1ccccc1)c1ccc(OCCN2CCOCC2)cc1	1.0	16.1	-10.2	12.8	-62.2	37.4*	8.4	6.2
O=C(NCCN1CCOCC1)C1CCN(c2ncnc3c2sc2cccc(F)c23)CC1	9.5	0.5	1.8	4.9	-6.7	-9.3	.	.
Cc1cc2ccc(C)c(C)c2nc1SCC(=O)c1cccs1	12.2	7.8	-13.6	-0.6	-22.3	-12.7	.	.
Cc1cccc2sc(N(CCCN(C)C)C(=O)c3ccc4ncsc4c3)nc12	17.6	5.8	-18.4	6.7	-11.4	26.2*	39.2*	29.1*
CCc1cc(C(=O)OC)c(NC(=O)CCCC(=O)O)s1	8.4	8.8	8.1	2.2	-4.0	26.2*	-2.7	0.0
N#Cc1c(N2CCCCC2)nc(N2CCCCC2)c2c1CCN(Cc1ccccc1)C2	10.1	17.8	-12.3	5.0	-22.0	45.9*	-12.7	16.6
CNCCCC12CCC(c3ccccc31)c1ccccc12	10.7	18.8	-1.2	22.4	-20.2	28.4*!	34.4*	28.8*
O=C(NCCc1ccccc1F)C1CCCN1S(=O)(=O)c1ccc2ccccc2c1 (stereo unspecified)	17.7	20.1	-30.1	12.3	-4.6	22.7*	9.8	21.5*
CCN(CC(=O)Nc1ccc(NC(C)=O)cc1)C(=O)c1cc(-c2ccccc2)nn1-c1ccccc1	3.9	7.5	-7.5	-10.4	-35.9	.	.	.
O=C(N=Nc1c(O)[nH]c2ccccc12)c1cc(-c2cccs2)[nH]n1	66.0*	6.2	-2.6	32.2	8.9	29.3*	-5.9	29.2*
CCc1ccc(-n2c(SCC(=O)N3Cc4ccccc4CC3C(=O)O)nnc2-c2ccncc2)cc1 (stereo unspecified)	15.5	0.7	-23.0	-15.6	-4.2	21.4*	2.6	-1.6
COc1ccc(OCC(=O)Nc2c(C(=O)N3CCN(C)CC3)oc3ccccc23)cc1	12.6	8.7	-30.9	26.7	-49.8	-6.9	.	.
O=C(COC(=O)Cc1ccsc1)Nc1ccc(Br)cc1F	0.9	-1.0	-6.5	-10.5	18.0	.	.	.
COc1cc(OC)cc(C(=O)Nc2cccc3c2CCCC3)c1	2.7	28.4	8.4	-1.1	6.4	32.5*	21.3	15.6
SMILES	OX1R antag-1	TAAR1 ag	CHO parental Ca	TAAR1 antag	OX1R antag-2	GPR7 antag	GPR7 antag conf	MCHR1 antagonist
COC(=O)[C@]12C[C@H](CC(=O)NCc3ccc(OC)c(OC)c3)C(=O)N(CCC3=CCCCC3)C1=C[C@H](C(C)(C)C)O[C@@H]2C	.	-0.2	.	-19.3	.	.	.	.
COc1ccccc1C(=O)Nc1c(C(=O)N(CCN(C)C)Cc2ccco2)oc2ccccc12	17.4	18.8	-6.1	37.6	0.5	29.3*	48.4*	62.1*
CC(C)C(NC(=O)c1ccc(C(C)(C)C)cc1)C(=O)NCC(c1ccccc1)N(C)C (stereo unspecified)	8.3	1.6	-17.3	-28.9	-18.7	21.5*	5.3	7.5
CN(CC(=O)Nc1ccccc1C(F)(F)F)C(=O)COc1cccnc1[N+](=O)[O-]	25.1	6.7	-11.7	-14.6	-12.3	-6.2	.	.
COc1cccc(C2=CC(c3ccc(C)cc3)n3ncnc3N2)c1 (stereo unspecified)	27.7	.	-23.4	.	-32.4	2.6	.	.
O=[N+]([O-])c1nn(-c2ccc3c(c2)OCCO3)n(O)c1=Nc1ccc(Cl)cc1	7.6	4.0	-7.5	-7.0	-27.5	27.6*	34.2*	21.2
COC(=O)CNC(=O)c1c(-c2ccccc2Cl)noc1C	0.1	11.9	-1.4	-0.6	1.9	23.2*	-1.4	2.0
O=C(Cc1cn(Cc2ccccc2)c2ccccc12)Nc1ccc(Nc2cccnc2)c(Br)c1	.	2.7	.	-2.0	.	.	.	.
CCN1C(=NCc2cccc(Cl)c2)N[C@@H](c2cccc(F)c2)C(C(=O)OC)=C1C	17.7	23.9	-9.8	19.4	-15.7	33.3*	58.2*	30.1*
Cc1cc(NS(=O)(=O)c2ccc(NC(=O)c3ccc([N+](=O)[O-])cc3)cc2)nc(C)n1	.	1.7	.	-17.5	.	.	.	.
CCn1c(Cn2nnc(-c3ccccc3)n2)nnc1SCC(=O)Nc1ccc(C(C)=O)cc1	10.5	0.5	-29.9	-6.8	-13.4	-12.8	.	.
Oc1ccccc1Nc1nc(NCC2CCCO2)c2ccccc2n1 (stereo unspecified)	21.3	11.3	-14.1	7.0	-30.6	-6.7	.	.
Cc1ccccc1NC1=C/C(=N\S(=O)(=O)c2cccs2)c2ccccc2C1=O	38.7	9.9	-18.6	24.3	-29.0	-6.7	.	.
Cc1ccc(S(=O)(=O)N(C)Cc2ccc(-c3nnco3)cc2)cc1	10.9	-0.8	-12.6	17.1	-15.3	26.5*	46.9*	41.8*
